Measurements reported in article PMC4832855 (Cancer Science, 2016).

Tests used:
IGF‐1R = IGF‐1R (Homo sapiens, UniProt P08069); assay: Kinase inhibition profiling at 100 nmol/L; assay type: biochemical; details: read-out: Inhibition at 100 nmol/L
IR = IR (Homo sapiens, UniProt P06213); assay: Kinase inhibition profiling at 100 nmol/L; assay type: biochemical; details: read-out: Inhibition at 100 nmol/L
TrkA = TrkA (Homo sapiens, UniProt P04629); assay: Kinase inhibition profiling at 100 nmol/L; assay type: biochemical
Sequence of TrkA (P04629 33-796): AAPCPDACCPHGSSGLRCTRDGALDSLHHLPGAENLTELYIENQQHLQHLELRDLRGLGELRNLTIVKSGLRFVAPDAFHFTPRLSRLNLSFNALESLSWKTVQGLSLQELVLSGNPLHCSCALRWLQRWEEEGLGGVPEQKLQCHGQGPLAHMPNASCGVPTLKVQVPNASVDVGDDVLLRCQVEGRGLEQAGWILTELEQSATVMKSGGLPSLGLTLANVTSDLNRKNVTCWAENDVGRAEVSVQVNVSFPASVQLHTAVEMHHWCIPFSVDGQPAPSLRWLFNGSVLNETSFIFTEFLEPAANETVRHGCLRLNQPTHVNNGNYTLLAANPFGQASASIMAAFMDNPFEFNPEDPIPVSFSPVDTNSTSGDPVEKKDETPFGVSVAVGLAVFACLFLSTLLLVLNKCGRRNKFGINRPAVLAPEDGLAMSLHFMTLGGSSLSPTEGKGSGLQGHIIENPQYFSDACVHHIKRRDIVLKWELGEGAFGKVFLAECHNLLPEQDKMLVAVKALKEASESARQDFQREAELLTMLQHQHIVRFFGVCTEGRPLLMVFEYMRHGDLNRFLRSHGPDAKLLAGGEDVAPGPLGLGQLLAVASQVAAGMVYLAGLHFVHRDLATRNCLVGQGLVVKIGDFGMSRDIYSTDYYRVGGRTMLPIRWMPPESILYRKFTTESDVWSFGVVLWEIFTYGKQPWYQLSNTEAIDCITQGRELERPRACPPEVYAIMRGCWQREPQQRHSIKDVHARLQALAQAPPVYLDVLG

AurB = AurB (Homo sapiens, UniProt Q96GD4); assay: Kinase inhibition profiling at 100 nmol/L; assay type: biochemical; details: read-out: Inhibition at 100 nmol/L
Sequence of AurB (Q96GD4 whole entry): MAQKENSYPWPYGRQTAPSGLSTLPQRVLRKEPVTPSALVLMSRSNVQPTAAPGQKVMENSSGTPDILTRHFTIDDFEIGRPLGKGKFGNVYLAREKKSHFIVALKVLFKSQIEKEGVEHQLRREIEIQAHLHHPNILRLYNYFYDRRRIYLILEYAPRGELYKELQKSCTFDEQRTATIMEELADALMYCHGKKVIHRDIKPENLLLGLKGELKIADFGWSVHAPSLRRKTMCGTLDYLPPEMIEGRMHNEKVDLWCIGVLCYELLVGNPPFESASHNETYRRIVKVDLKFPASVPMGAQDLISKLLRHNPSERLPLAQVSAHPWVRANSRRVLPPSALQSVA
Sequence of AurB (Q9NQS7 803-916 partner limits assumed): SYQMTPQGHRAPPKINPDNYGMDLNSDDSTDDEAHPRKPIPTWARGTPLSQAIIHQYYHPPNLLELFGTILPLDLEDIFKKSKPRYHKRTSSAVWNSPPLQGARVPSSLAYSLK

Btc = assay: Kinase inhibition profiling at 100 nmol/L; assay type: biochemical, human
p381 = assay: Kinase inhibition profiling at 100 nmol/L; assay type: biochemical, human; details: p381, 100 nmol/L
focal adhesion kinase = focal adhesion kinase (Homo sapiens, UniProt Q05397); assay: Kinase inhibition profiling at 100 nmol/L; assay type: biochemical; details: read-out: Inhibition at 100 nmol/L
Sequence of focal adhesion kinase (Q05397 whole entry): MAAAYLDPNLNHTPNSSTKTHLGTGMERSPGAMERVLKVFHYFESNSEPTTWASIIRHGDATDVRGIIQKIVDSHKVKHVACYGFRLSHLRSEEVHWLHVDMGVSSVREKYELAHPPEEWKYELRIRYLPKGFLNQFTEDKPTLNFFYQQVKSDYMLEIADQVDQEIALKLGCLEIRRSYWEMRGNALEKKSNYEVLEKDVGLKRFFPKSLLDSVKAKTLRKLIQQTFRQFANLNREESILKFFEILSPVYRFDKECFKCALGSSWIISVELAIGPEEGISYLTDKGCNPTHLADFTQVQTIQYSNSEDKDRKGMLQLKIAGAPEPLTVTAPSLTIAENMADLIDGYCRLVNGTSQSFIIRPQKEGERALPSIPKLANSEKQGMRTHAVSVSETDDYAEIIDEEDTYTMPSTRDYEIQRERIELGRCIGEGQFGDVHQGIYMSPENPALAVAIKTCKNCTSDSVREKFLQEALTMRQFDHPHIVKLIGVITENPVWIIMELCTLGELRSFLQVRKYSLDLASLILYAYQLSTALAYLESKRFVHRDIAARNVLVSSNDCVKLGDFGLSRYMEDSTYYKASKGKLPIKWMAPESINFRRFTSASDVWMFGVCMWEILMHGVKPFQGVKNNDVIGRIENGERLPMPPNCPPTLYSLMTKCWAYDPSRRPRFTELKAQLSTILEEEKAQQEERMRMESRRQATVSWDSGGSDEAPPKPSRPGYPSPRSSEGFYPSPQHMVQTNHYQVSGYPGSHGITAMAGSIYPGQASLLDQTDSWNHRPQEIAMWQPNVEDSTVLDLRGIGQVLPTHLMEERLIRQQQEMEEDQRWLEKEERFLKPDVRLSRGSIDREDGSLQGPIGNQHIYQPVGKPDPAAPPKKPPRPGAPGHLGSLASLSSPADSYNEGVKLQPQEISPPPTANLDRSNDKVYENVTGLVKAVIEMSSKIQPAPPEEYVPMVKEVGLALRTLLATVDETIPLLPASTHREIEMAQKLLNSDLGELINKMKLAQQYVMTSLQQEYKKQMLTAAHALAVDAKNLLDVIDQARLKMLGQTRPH

[1] = biological target: fms‐like tyrosine kinase‐1 (Homo sapiens, UniProt P17948); assay: Kinase inhibition profiling at 100 nmol/L; assay type: biochemical; details: read-out: Inhibition at 100 nmol/L
Sequence of fms‐like tyrosine kinase‐1 (P17948 27-1338): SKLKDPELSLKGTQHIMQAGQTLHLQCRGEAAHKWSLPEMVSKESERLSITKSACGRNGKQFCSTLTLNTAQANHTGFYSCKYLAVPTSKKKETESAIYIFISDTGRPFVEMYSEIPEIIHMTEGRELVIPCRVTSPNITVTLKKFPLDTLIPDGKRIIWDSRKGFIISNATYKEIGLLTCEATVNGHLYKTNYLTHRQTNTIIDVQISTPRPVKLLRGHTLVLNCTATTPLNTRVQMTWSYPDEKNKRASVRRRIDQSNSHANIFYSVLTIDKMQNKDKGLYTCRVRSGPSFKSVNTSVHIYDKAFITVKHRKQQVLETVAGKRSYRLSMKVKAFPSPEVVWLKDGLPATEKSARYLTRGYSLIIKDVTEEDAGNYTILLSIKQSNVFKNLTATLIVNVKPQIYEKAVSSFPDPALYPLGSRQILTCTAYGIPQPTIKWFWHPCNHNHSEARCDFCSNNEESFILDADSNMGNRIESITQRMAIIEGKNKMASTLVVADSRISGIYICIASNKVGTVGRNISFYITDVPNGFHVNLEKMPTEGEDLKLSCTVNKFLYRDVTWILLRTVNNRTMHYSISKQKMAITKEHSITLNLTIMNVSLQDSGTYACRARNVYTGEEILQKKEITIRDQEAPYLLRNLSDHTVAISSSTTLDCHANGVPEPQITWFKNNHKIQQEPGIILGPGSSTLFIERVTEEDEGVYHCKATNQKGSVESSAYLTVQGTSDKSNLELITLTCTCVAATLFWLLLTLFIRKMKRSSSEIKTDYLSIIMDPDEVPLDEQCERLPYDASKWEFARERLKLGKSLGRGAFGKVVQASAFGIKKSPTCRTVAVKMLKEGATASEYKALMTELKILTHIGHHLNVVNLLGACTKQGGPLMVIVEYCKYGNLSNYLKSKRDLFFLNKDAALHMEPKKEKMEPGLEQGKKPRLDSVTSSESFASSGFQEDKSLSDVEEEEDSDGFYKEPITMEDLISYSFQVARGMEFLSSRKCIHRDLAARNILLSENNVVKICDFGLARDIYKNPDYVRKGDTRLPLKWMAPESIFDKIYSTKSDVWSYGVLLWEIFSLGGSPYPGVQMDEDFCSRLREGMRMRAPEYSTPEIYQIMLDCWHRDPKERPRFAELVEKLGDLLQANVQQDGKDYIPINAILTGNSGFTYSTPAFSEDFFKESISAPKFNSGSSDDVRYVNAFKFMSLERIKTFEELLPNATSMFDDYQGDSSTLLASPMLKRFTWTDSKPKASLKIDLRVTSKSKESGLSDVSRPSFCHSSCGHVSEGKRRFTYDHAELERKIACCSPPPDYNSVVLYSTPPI

[2] = biological target: kinase insert domain receptor (Homo sapiens, UniProt P35968); assay: Kinase inhibition profiling at 100 nmol/L; assay type: biochemical; details: read-out: Inhibition at 100 nmol/L
Sequence of kinase insert domain receptor (P35968 20-1356): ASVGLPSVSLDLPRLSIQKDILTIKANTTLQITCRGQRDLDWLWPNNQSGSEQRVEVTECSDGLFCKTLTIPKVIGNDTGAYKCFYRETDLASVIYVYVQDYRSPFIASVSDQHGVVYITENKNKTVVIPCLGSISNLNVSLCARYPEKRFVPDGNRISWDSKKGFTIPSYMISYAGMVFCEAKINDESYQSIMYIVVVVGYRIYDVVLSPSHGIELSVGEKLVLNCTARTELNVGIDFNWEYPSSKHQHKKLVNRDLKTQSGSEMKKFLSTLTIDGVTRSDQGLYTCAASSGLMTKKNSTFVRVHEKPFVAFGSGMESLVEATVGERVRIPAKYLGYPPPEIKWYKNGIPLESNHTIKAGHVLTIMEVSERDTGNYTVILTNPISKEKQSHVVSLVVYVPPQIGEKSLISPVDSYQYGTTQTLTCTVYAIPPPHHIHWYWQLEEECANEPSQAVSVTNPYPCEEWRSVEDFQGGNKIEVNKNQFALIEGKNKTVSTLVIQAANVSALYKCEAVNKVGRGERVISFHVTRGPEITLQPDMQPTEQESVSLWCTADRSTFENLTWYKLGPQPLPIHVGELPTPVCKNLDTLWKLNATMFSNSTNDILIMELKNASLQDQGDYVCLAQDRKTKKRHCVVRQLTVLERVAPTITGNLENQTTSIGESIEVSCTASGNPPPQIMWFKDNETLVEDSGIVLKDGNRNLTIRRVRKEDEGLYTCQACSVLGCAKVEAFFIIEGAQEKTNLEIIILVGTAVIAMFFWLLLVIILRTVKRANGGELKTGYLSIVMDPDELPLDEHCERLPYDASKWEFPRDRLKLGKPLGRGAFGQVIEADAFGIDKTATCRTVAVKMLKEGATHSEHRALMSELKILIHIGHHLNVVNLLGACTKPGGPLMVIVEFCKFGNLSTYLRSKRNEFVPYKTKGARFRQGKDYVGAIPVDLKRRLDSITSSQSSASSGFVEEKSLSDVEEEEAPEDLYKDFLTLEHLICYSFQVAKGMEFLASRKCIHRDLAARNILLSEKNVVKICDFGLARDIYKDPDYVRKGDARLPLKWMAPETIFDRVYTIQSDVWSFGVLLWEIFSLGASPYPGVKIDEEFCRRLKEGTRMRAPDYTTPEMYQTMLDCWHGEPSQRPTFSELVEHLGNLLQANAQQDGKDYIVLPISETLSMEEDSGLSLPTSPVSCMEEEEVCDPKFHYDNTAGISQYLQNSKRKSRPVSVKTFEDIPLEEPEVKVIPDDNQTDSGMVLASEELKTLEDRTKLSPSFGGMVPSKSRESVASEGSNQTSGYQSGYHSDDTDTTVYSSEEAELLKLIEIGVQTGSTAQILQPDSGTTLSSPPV

[3] = test system: panel of human malignant cell lines; assay: Correlation of antiproliferative activity with anti‐IGF‐1 antibody KM1468; assay type: cell-based; details: range of human malignant cell lines (Fig. S1a)
[4] = test system: IGF‐1‐induced tyrosine phosphorylation of IGF‐1R in HT‐29/GFP cells; assay: In vitro signal transduction assay; assay type: cell-based, human; details: 30 nmol/L, 2 hours
In short: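 HT-29/GFP colon cancer cells in culture exposed to test compound, then stimulated with human IGF-1 or human insulin; receptor tyrosine phosphorylation and downstream signalling assessed across a concentration series.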

[5] = test system: HT‐29/GFP human colon cancer cells; assay: Flow cytometric cell cycle analysis; assay type: cell-based
SCID mice = assay: Hyperglycemia and hyperinsulinemia in mice; assay type: in vivo, mouse; details: oral 10, 20, 40, 80 mg/kg
[6] = Plasma protein binding, equilibrium dialysis; assay type: in vitro ADME; details: human, pH 7.2
[7] = test system: patients with advanced solid tumors; assay: Phase I first-in-human study: safety, tolerability, DLT, MTD; assay type: in vivo
In short: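 Open-label 3+3 dose-escalation/de-escalation; oral once-daily dosing under overnight fasting for 28 days, 1-week observation, then continuous; AEs graded by CTCAE v3.0 with attribution; DLTs included grade 3 fasting hyperglycemia, grade 3 non-fasting hyperglycemia >4 h, grade 4 hyperglycemia, grade ≥2 cardiac toxicity, other grade ≥3 non-hematologic events, grade 4 neutropenia >7 days, grade 4 thrombocytopenia.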

Cc1ccsc1C(=O)Nc1cc(CN2CCN(C(=O)CO)CC2)ccc1/C=C/c1n[nH]c2ccccc12 [KW‐2450]
inhibition at 0.1 µM (IGF‐1R): 94.1%
inhibition at 0.1 µM (IR): 95.6%
Inhibition at 100 nmol/L (TrkA; TrkA, 100 nmol/L): 101.1%
inhibition at 0.1 µM (TrkA; read-out: Inhibition at 100 nmol/L, TrkA, 100 nmol/L): > 90%
inhibition at 0.1 µM (AurB): 76.8%
Inhibition at 100 nmol/L (Btc): 63.2%
Inhibition at 100 nmol/L (p381): –2.5%
inhibition at 0.1 µM (focal adhesion kinase): > 90%
inhibition at 0.1 µM [1]: > 90%
inhibition at 0.1 µM [2]: > 90%
Correlation of degree of in vitro inhibition with that induced by anti‐IGF‐1 antibody KM1468 [3]: highly correlated
Inhibition of IGF‐1‐induced tyrosine phosphorylation of IGF‐1R [4]: complete inhibition
Cell cycle distribution ([5]; higher concentrations of 1200 and 2000 nmol/L): G1 and G2/M phase accumulations
Cell cycle distribution ([5]; lower concentrations of 120 and 400 nmol/L): G1 phase accumulation
Plasma glucose level (SCID mice): elevated levels
Plasma insulin level (SCID mice): elevated levels
fraction unbound at 6 h [6]: 0.009 to 0.016
Anorexia, treatment‐related, Grade 1–2 ([7]; 37.5 mg/day (n = 7)): 2 (28.6) No. of patients (%)
Anorexia, treatment‐related, Grade 3 ([7]; 37.5 mg/day (n = 7)): 0 (0.0) No. of patients (%)
Constipation, treatment‐related, Grade 1–2 ([7]; 37.5 mg/day (n = 7)): 1 (14.3) No. of patients (%)
Constipation, treatment‐related, Grade 3 ([7]; 37.5 mg/day (n = 7)): 0 (0.0) No. of patients (%)
Decreased appetite, treatment‐related, Grade 1–2 ([7]; 37.5 mg/day (n = 7)): 0 (0.0) No. of patients (%)
Decreased appetite, treatment‐related, Grade 3 ([7]; 37.5 mg/day (n = 7)): 0 (0.0) No. of patients (%)
Diarrhea, treatment‐related, Grade 1–2 ([7]; 37.5 mg/day (n = 7)): 0 (0.0) No. of patients (%)
Diarrhea, treatment‐related, Grade 3 ([7]; 37.5 mg/day (n = 7)): 0 (0.0) No. of patients (%)
Dizziness, treatment‐related, Grade 1–2 ([7]; 37.5 mg/day (n = 7)): 1 (14.3) No. of patients (%)
Dizziness, treatment‐related, Grade 3 ([7]; 37.5 mg/day (n = 7)): 0 (0.0) No. of patients (%)
Fatigue, treatment‐related, Grade 1–2 ([7]; 37.5 mg/day (n = 7)): 4 (57.1) No. of patients (%)
Fatigue, treatment‐related, Grade 3 ([7]; 37.5 mg/day (n = 7)): 0 (0.0) No. of patients (%)
Hyperglycemia, treatment‐related, Grade 1–2 ([7]; 37.5 mg/day (n = 7)): 1 (14.3) No. of patients (%)
Hyperglycemia, treatment‐related, Grade 3 ([7]; 37.5 mg/day (n = 7)): 0 (0.0) No. of patients (%)
Mucosal inflammation, treatment‐related, Grade 1–2 ([7]; 37.5 mg/day (n = 7)): 1 (14.3) No. of patients (%)
Mucosal inflammation, treatment‐related, Grade 3 ([7]; 37.5 mg/day (n = 7)): 0 (0.0) No. of patients (%)
Nausea, treatment‐related, Grade 1–2 ([7]; 37.5 mg/day (n = 7)): 2 (28.6) No. of patients (%)
Nausea, treatment‐related, Grade 3 ([7]; 37.5 mg/day (n = 7)): 0 (0.0) No. of patients (%)
Pain, treatment‐related, Grade 1–2 ([7]; 37.5 mg/day (n = 7)): 0 (0.0) No. of patients (%)
Pain, treatment‐related, Grade 3 ([7]; 37.5 mg/day (n = 7)): 0 (0.0) No. of patients (%)
Rash, treatment‐related, Grade 1–2 ([7]; 37.5 mg/day (n = 7)): 1 (14.3) No. of patients (%)
Rash, treatment‐related, Grade 3 ([7]; 37.5 mg/day (n = 7)): 1 (14.3) No. of patients (%)
Vomiting, treatment‐related, Grade 1–2 ([7]; 37.5 mg/day (n = 7)): 1 (14.3) No. of patients (%)
Vomiting, treatment‐related, Grade 3 ([7]; 37.5 mg/day (n = 7)): 0 (0.0) No. of patients (%)
Patients with dose‐limiting toxicity ([7]; 37.5 mg/day, one of seven patients, grade 3 rash): 14.3%
Anorexia, treatment‐related, Grade 1–2 ([7]; 50 mg/day (n = 6)): 0 (0.0) No. of patients (%)
Anorexia, treatment‐related, Grade 3 ([7]; 50 mg/day (n = 6)): 0 (0.0) No. of patients (%)
Constipation, treatment‐related, Grade 1–2 ([7]; 50 mg/day (n = 6)): 1 (16.7) No. of patients (%)
Constipation, treatment‐related, Grade 3 ([7]; 50 mg/day (n = 6)): 0 (0.0) No. of patients (%)
Decreased appetite, treatment‐related, Grade 1–2 ([7]; 50 mg/day (n = 6)): 3 (50.0) No. of patients (%)
Decreased appetite, treatment‐related, Grade 3 ([7]; 50 mg/day (n = 6)): 0 (0.0) No. of patients (%)
Diarrhea, treatment‐related, Grade 1–2 ([7]; 50 mg/day (n = 6)): 2 (33.3) No. of patients (%)
Diarrhea, treatment‐related, Grade 3 ([7]; 50 mg/day (n = 6)): 0 (0.0) No. of patients (%)
Dizziness, treatment‐related, Grade 1–2 ([7]; 50 mg/day (n = 6)): 2 (33.3) No. of patients (%)
Dizziness, treatment‐related, Grade 3 ([7]; 50 mg/day (n = 6)): 0 (0.0) No. of patients (%)
Fatigue, treatment‐related, Grade 1–2 ([7]; 50 mg/day (n = 6)): 4 (66.7) No. of patients (%)
Fatigue, treatment‐related, Grade 3 ([7]; 50 mg/day (n = 6)): 0 (0.0) No. of patients (%)
Hyperglycemia, treatment‐related, Grade 1–2 ([7]; 50 mg/day (n = 6)): 2 (33.3) No. of patients (%)
Hyperglycemia, treatment‐related, Grade 3 ([7]; 50 mg/day (n = 6)): 2 (33.3) No. of patients (%)
Mucosal inflammation, treatment‐related, Grade 1–2 ([7]; 50 mg/day (n = 6)): 1 (16.7) No. of patients (%)
Mucosal inflammation, treatment‐related, Grade 3 ([7]; 50 mg/day (n = 6)): 0 (0.0) No. of patients (%)
